Test results as given in ChEMBL document CHEMBL3352769, “Discovery of glycine sulfonamides as dual inhibitors of sn-1-diacylglycerol lipase α and α/β-hydrolase domain 6” (J Med Chem, 2014).
Values belong to the molecule of their own block, whether it stands above or below them. Activity calls are given as the source filed them. The calls are words filed in the database; no cut-off is given here.

Key:
[1] = target: T1, Diacylglycerol lipase-alpha (Homo sapiens, UniProt Q9Y4D2); experiment: Inhibition of human DAGLalpha expressed in HEK293T cell membranes; format: cell-based, HEK-293T
T1 sequence (Q9Y4D2 whole entry): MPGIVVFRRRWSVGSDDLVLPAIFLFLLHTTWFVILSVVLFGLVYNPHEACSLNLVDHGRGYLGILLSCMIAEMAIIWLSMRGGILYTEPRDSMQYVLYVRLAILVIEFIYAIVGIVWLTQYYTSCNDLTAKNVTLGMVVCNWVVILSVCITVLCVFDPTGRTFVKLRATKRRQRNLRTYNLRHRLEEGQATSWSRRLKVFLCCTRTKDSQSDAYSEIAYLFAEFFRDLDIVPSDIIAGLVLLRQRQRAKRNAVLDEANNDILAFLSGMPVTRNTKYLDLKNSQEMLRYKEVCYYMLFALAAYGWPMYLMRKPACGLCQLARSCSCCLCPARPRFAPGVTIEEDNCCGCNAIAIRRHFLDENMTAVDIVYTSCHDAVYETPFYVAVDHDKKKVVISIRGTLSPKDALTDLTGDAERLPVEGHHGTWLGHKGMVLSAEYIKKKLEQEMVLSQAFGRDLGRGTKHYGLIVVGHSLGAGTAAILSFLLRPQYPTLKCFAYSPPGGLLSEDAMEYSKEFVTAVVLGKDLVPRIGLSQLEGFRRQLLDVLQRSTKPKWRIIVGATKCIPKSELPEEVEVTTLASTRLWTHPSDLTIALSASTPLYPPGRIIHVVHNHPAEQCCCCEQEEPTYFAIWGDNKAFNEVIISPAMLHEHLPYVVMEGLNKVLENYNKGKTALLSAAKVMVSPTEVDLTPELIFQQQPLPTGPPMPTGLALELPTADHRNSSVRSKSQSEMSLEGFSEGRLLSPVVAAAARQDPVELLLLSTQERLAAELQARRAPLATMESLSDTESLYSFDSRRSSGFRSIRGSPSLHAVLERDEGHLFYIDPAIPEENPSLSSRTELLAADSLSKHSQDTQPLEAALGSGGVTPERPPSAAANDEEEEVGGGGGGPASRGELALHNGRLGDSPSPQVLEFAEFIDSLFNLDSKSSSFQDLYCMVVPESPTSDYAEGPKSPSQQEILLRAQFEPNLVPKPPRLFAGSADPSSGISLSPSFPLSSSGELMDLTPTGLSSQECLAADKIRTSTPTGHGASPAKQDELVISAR
Method in brief: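 Colorimetric biochemical assay using para-nitrophenylbutyrate as substrate with membranes from HEK293 cells overexpressing human DAGL-α.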

[2] = target: T2, Diacylglycerol lipase-alpha (Mus musculus) (UniProt Q6WQJ1); experiment: (§1) Inhibition of MB064 labeling of DAGLalpha in mouse brain homogenates by activity based protein profiling assay; format: tissue-based
T2 sequence (whole entry): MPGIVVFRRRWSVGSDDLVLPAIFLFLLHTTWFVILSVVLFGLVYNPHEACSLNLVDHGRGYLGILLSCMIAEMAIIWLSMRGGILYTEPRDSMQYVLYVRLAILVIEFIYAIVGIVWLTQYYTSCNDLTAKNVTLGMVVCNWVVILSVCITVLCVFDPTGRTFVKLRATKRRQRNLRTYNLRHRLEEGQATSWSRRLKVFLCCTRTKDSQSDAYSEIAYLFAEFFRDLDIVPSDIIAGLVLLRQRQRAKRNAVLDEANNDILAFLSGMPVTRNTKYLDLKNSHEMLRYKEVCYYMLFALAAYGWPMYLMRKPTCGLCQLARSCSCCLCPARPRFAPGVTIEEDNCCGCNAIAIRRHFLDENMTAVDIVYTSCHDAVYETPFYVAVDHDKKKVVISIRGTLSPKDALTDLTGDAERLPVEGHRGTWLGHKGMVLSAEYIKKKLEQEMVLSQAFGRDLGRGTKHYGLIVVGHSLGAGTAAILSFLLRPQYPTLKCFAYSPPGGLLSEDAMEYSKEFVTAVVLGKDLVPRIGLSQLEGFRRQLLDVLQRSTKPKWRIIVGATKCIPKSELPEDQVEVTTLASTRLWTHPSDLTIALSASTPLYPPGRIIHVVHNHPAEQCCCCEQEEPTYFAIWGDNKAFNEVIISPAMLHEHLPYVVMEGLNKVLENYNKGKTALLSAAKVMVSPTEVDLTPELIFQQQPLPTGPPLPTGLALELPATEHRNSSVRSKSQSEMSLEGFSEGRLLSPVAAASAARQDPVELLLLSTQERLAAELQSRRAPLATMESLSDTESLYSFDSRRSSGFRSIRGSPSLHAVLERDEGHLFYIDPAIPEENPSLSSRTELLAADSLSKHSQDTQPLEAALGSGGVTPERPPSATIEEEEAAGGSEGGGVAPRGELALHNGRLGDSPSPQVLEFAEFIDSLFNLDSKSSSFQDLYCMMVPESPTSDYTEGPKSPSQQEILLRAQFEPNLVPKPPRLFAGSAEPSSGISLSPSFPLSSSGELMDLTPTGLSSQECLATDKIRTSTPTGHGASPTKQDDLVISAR
Method in brief: (§2)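 Endogenous DAGL-α in mouse brain membrane proteome: inhibitors at a range of concentrations, 30 min at rt, then probe 1 for 10 min at rt. Quenched in SDS sample buffer, resolved on 10% SDS-PAGE, fluorescence scanned. Remaining activity taken from integrated band intensity; IC50 from dose-response curve (SEM, n = 3).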

[3] = target: T3, Diacylglycerol lipase-alpha (Mus musculus, UniProt Q6WQJ1); experiment: as §1; format: tissue-based; method in brief: as §2
T3 sequence (Q6WQJ1 whole entry): T2 sequence (whole entry)

Mus musculus = species on record: Mus musculus; experiment: Inhibition of MAGL labeling in mouse brain homogenates at 20 uM by activity based protein profiling assay; format: tissue-based
Method in brief: (§3)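 Mouse brain membrane proteome (2.0 mg/mL) preincubated 30 min at rt with inhibitor or DMSO vehicle, then labeled 15 min at rt with ABP 1 (250 nM final) or TAMRA-FP (500 nM final). Gel-based read-out: lane band intensity corrected for total protein loading by Coomassie stain, vehicle set to 100%.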

[4] = target: T4, Monoacylglycerol lipase ABHD6 (Mus musculus) (UniProt Q8R2Y0); experiment: Inhibition of TAMRA-FP labeling of ABHD6 in mouse brain homogenates at 20 uM by activity based protein profiling assay; format: tissue-based; details: in the assay text read “MB064” for “TAMRA-FP”; method in brief: as §3
T4 sequence (whole entry): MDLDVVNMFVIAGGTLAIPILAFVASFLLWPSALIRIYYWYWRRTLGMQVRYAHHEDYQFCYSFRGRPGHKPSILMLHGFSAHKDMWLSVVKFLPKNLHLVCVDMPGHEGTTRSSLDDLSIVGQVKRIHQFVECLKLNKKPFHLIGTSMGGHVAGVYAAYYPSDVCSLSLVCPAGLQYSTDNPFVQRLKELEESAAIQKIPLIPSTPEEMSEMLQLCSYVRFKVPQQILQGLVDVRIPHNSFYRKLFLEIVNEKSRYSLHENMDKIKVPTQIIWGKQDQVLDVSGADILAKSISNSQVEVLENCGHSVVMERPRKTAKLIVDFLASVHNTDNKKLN

[5] = target: T5, Monoacylglycerol lipase ABHD6 (Homo sapiens) (UniProt Q9BV23); experiment: (§4) Inhibition of human ABHD6 expressed in HEK293T cell membranes assessed as reduction in glycerol production using 2-arachidonoyl glycerol substrate; format: cell-based; details: HEK-293T
T5 sequence (whole entry): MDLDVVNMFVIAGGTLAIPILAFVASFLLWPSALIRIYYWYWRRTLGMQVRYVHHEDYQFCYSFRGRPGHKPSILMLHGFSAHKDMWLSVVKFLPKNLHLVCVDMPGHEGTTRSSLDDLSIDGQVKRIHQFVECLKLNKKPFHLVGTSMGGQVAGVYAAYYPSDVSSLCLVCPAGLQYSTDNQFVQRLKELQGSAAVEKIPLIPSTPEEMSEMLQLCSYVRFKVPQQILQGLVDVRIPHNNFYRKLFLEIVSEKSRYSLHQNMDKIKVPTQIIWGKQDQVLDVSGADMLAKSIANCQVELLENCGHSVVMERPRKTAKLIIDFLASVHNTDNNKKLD
Method in brief: (§5)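 Human ABHD6 membranes from transiently transfected HEK293T (0.04 µg/µL final) in HEMNB buffer, pH 7.4, preincubated 30 min with inhibitor. 2-AG (25 µM) added with glycerol kinase/GPO/HRP (0.2 U/mL), 0.125 mM ATP and 10 µM Amplifu Red. Resorufin fluorescence read every 5 min for 75 min at 21°C; slopes over 10–35 min, normalized; N = 2, n = 2.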

[6] = target: T6, Monoacylglycerol lipase ABHD6 (Homo sapiens, UniProt Q9BV23); experiment: as §4; format: cell-based, HEK-293T; method in brief: as §5
T6 sequence (Q9BV23 whole entry): T5 sequence (whole entry)

[7] = target: T2, Diacylglycerol lipase-alpha (Mus musculus); experiment: Inhibition of MB064 labeling of DAGLalpha in mouse brain homogenates by activity based protein profiling assay
[8] = target: T1, Diacylglycerol lipase-alpha; experiment: Inhibition of human DAGLalpha expressed in HEK293T cell membranes assessed as reduction in hydrolysis of inhibition of [14C]-sn-1-oleoyl-2-arachidonoyl-glycerol; format: cell-based, HEK-293T

Structure (SMILES): CC1(C)CCc2cc(S(=O)(=O)N(CC(=O)O)Cc3cccc(Oc4ccccc4)c3)ccc2O1
- IC50 [1]: 56 nM
- inhibition [2]: Dose-dependent effect
- IC50 [3]: 355 nM
- inhibition (Mus musculus): inactive
- inhibition [4]: Active
- inhibition [5]: Dose-dependent effect
- Ki [6]: 18300 nM
- inhibition [7]: Dose-dependent effect

Structure (SMILES): CC1(C)CCc2cc(S(=O)(=O)N(CC(=O)O)Cc3ccc(Oc4ccc(C(F)(F)F)cn4)cc3)ccc2O1
- IC50 [1]: 65 nM
- inhibition [2]: Dose-dependent effect
- IC50 [3]: 743 nM
- inhibition (Mus musculus): inactive
- inhibition [4]: Active
- inhibition [5]: Dose-dependent effect
- Ki [6]: 2700 nM
- inhibition [7]: Dose-dependent effect

Structure (SMILES): O=C(O)CN(Cc1ccc(Oc2ccccc2)cc1)S(=O)(=O)c1ccc(Cl)cc1
- IC50 [1]: 66 nM

Structure (SMILES): CC1(C)CCc2cc(S(=O)(=O)N(CCN)Cc3ccc(Oc4ccccc4)cc3)ccc2O1
- IC50 [1]: 512 nM

Structure (SMILES): O=C(O)CN(Cc1cccc(Oc2ccccc2)c1)S(=O)(=O)c1ccc(Cl)cc1
- IC50 [1]: 91 nM

Structure (SMILES): O=C(O)CN(Cc1ccc(Oc2ccccc2)cc1)C(=O)c1c(Cl)cccc1Cl
- IC50 [1]: > 10000 nM

Structure (SMILES): CC1(C)CCc2cc(S(=O)(=O)N(CC(=O)O)Cc3ccc(Oc4ccccc4)cc3)ccc2O1
- IC50 [1]: 18 nM
- Ki [8]: 700 nM
- inhibition [2]: Dose-dependent effect
- IC50 [3]: 124 nM
- inhibition (Mus musculus): inactive
- inhibition [4]: Active
- inhibition [5]: Dose-dependent effect
- Ki [6]: 800 nM
- inhibition [7]: Dose-dependent effect

Structure (SMILES): CC1(C)CCc2cc(S(=O)(=O)N(CCO)Cc3cccc(Oc4ccccc4)c3)ccc2O1
- IC50 [1]: > 10000 nM

Structure (SMILES): CC1(C)CCc2cc(S(=O)(=O)N(CC(=O)O)Cc3cccc(Oc4ccc(C(F)(F)F)cn4)c3)ccc2O1
- IC50 [1]: 143 nM

The next lines start with the values.

- IC50 [1]: > 10000 nM
Structure (SMILES): CC1(C)CCc2cc(S(=O)(=O)N(CC#N)Cc3cccc(Oc4ccccc4)c3)ccc2O1

- IC50 [1]: > 10000 nM
Structure (SMILES): O=C(O)CN(Cc1ccc(Oc2ccccc2)cc1)C(=O)c1ccc(Cl)cc1

- IC50 [1]: > 10000 nM
Structure (SMILES): O=C(O)CN(Cc1ccc(Oc2ccc(C(F)(F)F)cn2)cc1)C(=O)c1ccc(Cl)cc1

- IC50 [1]: > 10000 nM
Structure (SMILES): CC1(C)CCc2cc(S(=O)(=O)N(CCOC(=O)N3CCCCC3)Cc3cccc(Oc4ccccc4)c3)ccc2O1

- IC50 [1]: > 10000 nM
Structure (SMILES): CC1(C)CCc2cc(S(=O)(=O)N(CC(=O)NCCOCCN)Cc3ccc(Oc4ccccc4)cc3)ccc2O1

- IC50 [1]: > 10000 nM
Structure (SMILES): CC1(C)CCc2cc(S(=O)(=O)N(Cc3cccc(Oc4ccccc4)c3)Cc3nnn[nH]3)ccc2O1

- IC50 [1]: 695 nM
Structure (SMILES): O=C(O)CN(Cc1ccc(Oc2ccccc2)cc1)S(=O)(=O)c1c(Cl)cccc1Cl

- IC50 [1]: 302 nM
Structure (SMILES): O=C(O)CN(Cc1ccc(Oc2ccc(C(F)(F)F)cn2)cc1)S(=O)(=O)c1ccc(Cl)cc1

- IC50 [1]: 1600 nM
Structure (SMILES): O=C(O)CN(Cc1cccc(Oc2ccccc2)c1)S(=O)(=O)c1c(Cl)cccc1Cl

- IC50 [1]: > 10000 nM
Structure (SMILES): COC(=O)CN(Cc1ccc(Oc2ccccc2)cc1)S(=O)(=O)c1ccc2c(c1)CCC(C)(C)O2

- IC50 [1]: > 10000 nM
Structure (SMILES): CC1(C)CCc2cc(S(=O)(=O)N(CC(N)=O)Cc3cccc(Oc4ccccc4)c3)ccc2O1

- IC50 [1]: 185 nM
Structure (SMILES): CC1(C)CCc2cc(S(=O)(=O)N(CC(=O)O)Cc3ccccc3Oc3ccccc3)ccc2O1
